# High-throughput results deposited in PubChem BioAssay by several laboratories.
# Hits are enriched below; roughly 2.6% of the tested compounds scored in any of these assays.
# Rev-erbA mod = modulators of human Rev-erb alpha DNA binding | P20393 | AID 1259318 | activity, % at 10 µM | 370,000 tested, 0.79% active | Rev-erbα–FITC-DNA binding, fluorescence polarization, 90 min;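 active means activity above about 14%, limit read from the data; passing the limit was not always enough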;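 further: 0% = DMSO wells with 35 nM protein and 100% = DMSO wells with 750 nM protein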
# Target sequence (P20393 whole entry, looked up): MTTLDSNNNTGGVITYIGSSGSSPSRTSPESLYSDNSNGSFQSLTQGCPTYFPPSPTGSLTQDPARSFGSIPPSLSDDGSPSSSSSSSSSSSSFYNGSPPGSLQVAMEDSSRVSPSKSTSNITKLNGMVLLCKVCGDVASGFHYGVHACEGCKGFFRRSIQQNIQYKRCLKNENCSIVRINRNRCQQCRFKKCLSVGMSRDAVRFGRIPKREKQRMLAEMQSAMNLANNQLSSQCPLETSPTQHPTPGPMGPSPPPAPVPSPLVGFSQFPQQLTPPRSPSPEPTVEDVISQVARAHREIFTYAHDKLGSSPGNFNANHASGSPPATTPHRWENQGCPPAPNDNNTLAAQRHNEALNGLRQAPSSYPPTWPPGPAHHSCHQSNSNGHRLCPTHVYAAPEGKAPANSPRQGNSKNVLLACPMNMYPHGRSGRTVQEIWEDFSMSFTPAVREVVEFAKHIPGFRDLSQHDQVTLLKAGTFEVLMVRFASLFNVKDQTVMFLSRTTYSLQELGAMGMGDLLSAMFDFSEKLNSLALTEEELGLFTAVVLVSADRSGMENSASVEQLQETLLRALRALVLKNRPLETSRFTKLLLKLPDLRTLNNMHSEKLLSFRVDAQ
# PG9 binder = PG9 antibody binding by small molecule; TR-FRET gp120-PG9 antibody binding; inhibition, % at 6.7 µM; 360,000 tested, 0.43% active; AID 624416; in the data active means inhibition above about 8.5%
# NR2E3 ag-1 = human photoreceptor-specific nuclear receptor agonism; Q9Y5X4; CHO-S Gal4-NCOR/VP16-NR2E3 two-hybrid, luciferase; inhibition of corepressor binding, % at 3.98 µM; 360,000 tested, 0.35% active; AID 602229;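 active means inhibition above the mean of all tested compounds plus 3 SD, cut at about 70% in these data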;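 further: 0% = DMSO with NR2E3 transfected cells and 100% = cells lacking NR2E3 construct; higher means lower luciferase signal from less NR2E3 corepressor binding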
# rCAG RNA binder = binds r(CAG) RNA repeats; 370,000 tested, 1.3% active; inhibition, % at 3 µM; r(CAG) RNA repeat, TO-PRO-1 dye displacement fluorescence;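 active means inhibition above the plate cutoff, the mean of all test compounds on that plate plus 3 SD, cut at about 35% in these data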;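 further: 0% = DMSO alone and 100% = 100 µM mitoxantrone as full dye displacement; higher means more dye released from RNA so lower well fluorescence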
# NR2E3 ag-2 = NR2E3 (human) agonism | Q9Y5X4 | GST-NR2E3/biotin-RetCOR TR-FRET, 1536-well | inhibition of corepressor binding, % at 4.78 µM | 320,000 tested, 0.12% active | AID 2300;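 active means percent inhibition above the cutoff of mean plus 3 SD of all tested compounds, set per screening campaign, cut at about 20% in these data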;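 further: 0% = DMSO wells and 100% = biotin wells as full block of FRET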
#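 System: GST-NR2E3 and biotin-RetCOR proteins; probe or stimulus: 7 nM biotin-RetCOR; doses: compound at 4.8 µM, single dose; schedule: Compound–protein incubation for 5 h at 4 °C; detection: time-resolved FRET; read-out: percent inhibition; controls: biotin wells as high control, 0.6% DMSO wells as low control; format: 1536-well plates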
# PG9 binder conf = confirmation of small molecules binding HIV-1 gp120 antibody PG9; shares compounds with PG9 binder; TR-FRET PG9 antibody binding, biochemical; inhibition, % at 6.7 µM; 1,500 tested, 90% active; AID 651571; in the data active means inhibition above about 9%
# PGV04 Ab binding = counter-screen for PG9 binders: binding control antibody PGV04 | 1,500 tested, 95% active | inhibition, % at 6.7 µM | AID 651604 | TR-FRET PGV04 antibody-gp120 binding, biochemical | shares compounds with PG9 binder; in the data active means inhibition above about 9.5%
# Starred values were filed as active, the others as inactive; . = no result given.
SMILES,Rev-erbA mod,PG9 binder,NR2E3 ag-1,rCAG RNA binder,NR2E3 ag-2,PG9 binder conf,PGV04 Ab binding
O=C(/C=C/[C@H]1O[C@@H](n2cnc3c(NC(=O)c4ccccc4)ncnc32)[C@H](O)[C@@H]1O)NCC1CCCO1 (stereo not given in full),-5.8,2.2,-9.1,-0.5,.,.,.
CCc1ccc(OCC(=O)OCC(=O)c2ccc3c(c2)NC(=O)CO3)cc1,15.8,14.6*,-15.3,1.3,2.7,24.0*,33.4*
CCCc1cc(=O)n2[nH]c(-c3cccc(Br)c3)cc2n1,23.0,16.0*,-118.5,1.7,3.5,17.7*,28.7*
COc1ccccc1N1CCN(C(=O)c2cccc(S(=O)(=O)N3c4ccccc4CC3C)c2)CC1 (stereo not given),-0.2,-1.5,24.4,2.5,.,.,.
CC(C)(C)c1ccc(-n2ncc3c2CCCC3NC(=O)c2csnn2)cc1 (stereo not given),-2.5,-0.6,-42.5,-0.4,4.3,.,.
CCn1c(SCC(=O)Nc2cc(C)on2)nc2sc3c(c2c1=O)CCCC3,14.8,9.2*,-25.9,6.5,2.2,8.2,23.8*
Cc1ccc(CN2CCS(=O)(=O)CC2)cc1,-0.5,10.7*,-23.1,-4.9,-0.2,5.7,12.6*
CC1=CC(O)(c2ccccn2)P(=O)(c2ccccc2)C=C1C (stereo not given),-2.5,1.1,.,0.3,.,.,.
OC[C@H]1O[C@@H](Oc2ccc3cc(Br)ccc3c2)[C@H](O)[C@@H](O)[C@H]1O,-2.0,11.3*,16.4,1.9,9.2,16.7*,24.2*
C#C[C@]1(O)CCC2C3CCc4cc(OC)ccc4C3CC[C@@]21C (stereo not given in full),-3.6,.,.,.,.,.,.
COc1ccc(S(=O)(=O)N2CCOCC2)cc1C(=O)Nc1ccc(N2CCCCCC2)cc1,-13.4,-5.9,40.2,4.5,.,.,.
COC(=O)CCC(=O)NC(=S)Nc1sc(C)c(C)c1C(N)=O,11.7,36.5*,2.3,2.9,12.6,33.3*,42.5*
O=[N+]([O-])c1ccc(Cl)c(CN2CCN(c3ncccn3)CC2)c1,-6.1,-1.1,-12.2,-5.4,-2.2,.,.
O=C1C(=O)N(Cc2cccnc2)C(c2ccccn2)/C1=C(/O)c1ccc(Br)cc1 (stereo not given),-3.2,11.4*,-7.9,1.8,8.0,18.0*,22.7*
COCCN(CCOC)S(=O)(=O)c1ccc(C(=O)Nc2nc(-c3ccncc3)cs2)cc1,8.4,15.5*,22.2,-0.4,7.3,16.1*,21.1*
O=[N+]([O-])c1ccc(O)c2cccnc12,3.5,-3.3,8.5,-1.6,-4.9,.,.
Cc1ccc(C(=O)NCCNc2nc3cc(C)c(C)cc3cc2C)cc1,16.9,8.9*,3.5,-1.1,-1.2,17.6*,22.0*
CCC(C(=O)NC1CCCCC1)n1c2ccccc2c2nc(=O)cc(C)n21 (stereo not given),-1.3,16.4*,-10.6,0.4,-1.6,8.1,9.5*
CCCN(CCC)Cc1cc(=O)oc2ccccc12,0.8,0.9,.,2.2,.,.,.
Cc1ccc2cc(CN(c3ccccc3C)S(=O)(=O)c3ccccc3)c(=O)[nH]c2c1,-1.0,13.5*,-17.0,3.0,1.7,26.2*,44.6*
CCCNC(=O)c1ccc2snnc2c1,-1.5,1.0,1.8,4.2,0.6,.,.
Cc1ccc(C(=O)C2=C(O)C(=O)N(CC3CCCO3)C2c2ccccc2F)o1 (stereo not given),2.2,12.5*,-8.2,0.2,12.2,22.6*,30.7*
CC(=O)OCC(=O)[C@@]12OC(C)(C)O[C@@H]1CC1C3C[C@H](F)C4=CC(=O)C=C[C@]4(C)[C@@]3(F)[C@@H](O)C[C@@]12C (stereo not given in full),2.1,.,.,.,.,.,.
CCCCOc1ccc(C2C(C(=O)c3ccc(C)o3)=C(O)C(=O)N2CC2CCCO2)cc1 (stereo not given),3.5,25.5*,-0.9,7.7,8.1,24.8*,30.3*
CCOc1ccc(S(=O)(=O)Nc2nc3ccccc3nc2-n2ccc(=NC(=O)c3cccs3)cc2)cc1,9.4,20.2*,-13.9,6.9,5.2,31.3*,72.6*
SMILES,Rev-erbA mod,PG9 binder,NR2E3 ag-1,rCAG RNA binder,NR2E3 ag-2,PG9 binder conf,PGV04 Ab binding
CNC(=O)c1ccc(NC(=O)C2CCN(c3ncnc4sc(C)c(C)c34)CC2)cc1,-4.6,17.6*,-23.4,-1.6,-1.9,13.6*,17.5*
Cc1cccc(N2CC(C(=O)Nc3ccccc3N3CCOCC3)CC2=O)c1C (stereo not given),-3.9,2.1,-4.3,1.5,.,.,.
Fc1ccc(Nc2nc(-c3ccncc3)nc3ccccc23)cc1,17.4,3.2,25.0,-1.7,-4.4,.,.
CCOC(=O)O[C@H](C)OC(=O)C1N2C(=O)[C@H](NC(=O)C(N)c3ccccc3)C2SC1(C)C (stereo not given in full),-1.9,.,.,.,.,.,.
N/C(=N\c1nc2ccccc2o1)NC(=O)c1ccccc1NC(=O)c1ccccc1,18.2,10.9*,-17.0,2.7,0.7,11.1*,18.9*
O=C(Cn1c(=S)[nH]c2ccccc2c1=O)N1CCN(c2ccc(F)cc2)CC1,9.2,10.5*,-16.2,-1.0,-1.8,16.2*,26.2*
CCS(=O)(=O)Nc1ccc(-c2ccc(NS(=O)(=O)CC)c(OC)c2)cc1OC,-0.6,17.3*,11.8,5.6,3.1,14.3*,16.3*
Cc1ccc(S(=O)(=O)Nc2cccnc2)cc1,0.6,-1.3,-14.4,-0.1,4.3,.,.
Cc1ccc2c(n1)sc1c(N)ncnc12,-1.8,23.6*,-10.3,-0.7,-0.6,21.7*,31.9*
COc1ccccc1N(Cc1ccccc1)S(=O)(=O)c1cccc(C(=O)O)c1,8.3,0.9,3.6,29.1,0.4,.,.
CCN1/C(=C/C(C)=O)Sc2ccc(OC)cc21,0.6,-1.6,-43.6,1.6,-0.4,.,.
COc1ccc(CN(Cc2cc3cc(C)ccc3[nH]c2=O)C(=O)N(C)C)cc1,1.6,-0.2,-19.6,-4.8,0.6,.,.
COc1cccc(CC(=O)N2CCN(C(=O)C(=O)c3ccc(OC)c(OC)c3)CC2)c1,3.8,1.3,.,-0.1,.,.,.
CN(C)c1ccc(-c2cccc(C3CC=CC4C3C(=O)N(Cc3ccccc3)C4c3ccc4ccccc4c3)c2)cc1 (stereo not given),8.5,25.7*,-51.2,5.5,0.0,36.3*,48.2*
CCOC(=O)c1ccccc1NC(=O)c1cccnc1,2.4,1.1,0.0,-2.6,-0.6,.,.
COc1ccc2[nH]c(C(=O)O)c(NS(=O)(=O)c3ccc(F)cc3)c2c1,6.1,0.7,-17.9,13.7,1.7,.,.
